Measurements as given in ChEMBL document CHEMBL1800016, “Novel thiazolidinedione derivatives with anti-obesity effects: dual action as PTP1B inhibitors and PPAR-γ activators” (Bioorg Med Chem Lett, 2010).
Active and inactive are the calls of the source. The calls are words filed in the database; no cut-off is given here.

How the values were obtained:
[1] = biological target: Tyrosine-protein phosphatase non-receptor type 6 (Homo sapiens, UniProt P29350); experiment: Inhibition of catalytic domain of SHP-1 expressed in Escherichia coli assessed as p-nitrophenol release from pNPP substrate preincubated for 10 mins
Procedure, shortened: (§1)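 IC50 values against the PTP panel, with enzymes prepared as described in the supplementary material. Values are means ± SD of two or more experiments.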

Mus musculus [2] = experiment: Antiobesity activity in high fat diet-fed diabetic C57BL/6J Jms Slc mouse model assessed as decrease in non-esterified free fatty acid level in serum at 2.6 mg/day administered with food for 4 weeks; assay type: functional
Procedure, shortened: (§2)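 DIO mice were fed HFD for 8 wk, then HFD containing 0.1% w/w compound (about 2.6 mg/day/mouse) for 4 wk. At the end of feeding, mice were deprived of food overnight. Serum total cholesterol, triglyceride and NEFA were then measured. Values are mean ± SEM.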

[3] = Selectivity ratio of IC50 for TC-PTP to IC50 for PTP1B
[4] = biological target: T1, Peroxisome proliferator-activated receptor gamma (Homo sapiens) (UniProt P37231); experiment: Agonist activity at PPARgamma expressed in HepG2 cells co-expressing PPRE assessed as concentration required for maximal activation after 24 hrs by luciferase reporter gene assay; assay type: functional, cell-based
T1 sequence (whole entry): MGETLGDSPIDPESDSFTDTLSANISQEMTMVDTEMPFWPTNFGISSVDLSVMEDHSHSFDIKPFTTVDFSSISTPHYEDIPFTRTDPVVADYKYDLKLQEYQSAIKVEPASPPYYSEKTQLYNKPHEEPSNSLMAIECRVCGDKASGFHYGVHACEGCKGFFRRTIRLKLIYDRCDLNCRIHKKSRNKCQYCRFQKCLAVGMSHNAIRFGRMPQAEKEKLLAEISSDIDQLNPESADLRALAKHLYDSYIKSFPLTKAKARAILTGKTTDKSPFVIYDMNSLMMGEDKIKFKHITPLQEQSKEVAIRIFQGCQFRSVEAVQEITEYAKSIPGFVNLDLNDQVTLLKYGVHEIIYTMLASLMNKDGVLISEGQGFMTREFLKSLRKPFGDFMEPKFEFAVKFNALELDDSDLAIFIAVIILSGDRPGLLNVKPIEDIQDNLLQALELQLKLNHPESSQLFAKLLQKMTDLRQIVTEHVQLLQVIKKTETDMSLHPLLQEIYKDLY

[5] = Selectivity ratio of IC50 for membrane proximal catalytic domain of LAR-D1 to IC50 for PTP1B
Mus musculus [6] = experiment: Antiobesity activity in high fat diet-fed diabetic C57BL/6J Jms Slc mouse model assessed as decrease in total cholesterol level in serum at 2.6 mg/day administered with food for 4 weeks; assay type: functional; procedure, shortened: as §2
[7] = biological target: T2, Peroxisome proliferator-activated receptor gamma (Homo sapiens, UniProt P37231); experiment: Agonist activity at PPARgamma expressed in HepG2 cells co-expressing PPRE assessed as transcriptional activation after 24 hrs by luciferase reporter gene assay; assay type: functional, cell-based
T2 sequence (P37231 whole entry): T1 sequence (whole entry)
Procedure, shortened: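 HepG2 cells were transfected with a PPRE-driven luciferase reporter plus CMV-βGal. The basic luciferase reporter without a PPRE site served as the negative control. Compounds were added 6 h after transfection. Cells were lysed 24 h later. Luciferase activity was read on a luminometer and normalized to β-galactosidase for transfection efficiency. Two independent experiments; error as SEM.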

Mus musculus [8] = experiment: Antiobesity activity in high fat diet-fed diabetic C57BL/6J Jms Slc mouse model assessed as decrease in serum triglyceride level at 2.6 mg/day administered with food for 4 weeks; assay type: functional; procedure, shortened: as §2
Mus musculus [9] = experiment: Toxicity in high fat diet-fed diabetic C57BL/6J Jms Slc mouse model assessed as change in weight of liver at 2.6 mg/day administered with food for 4 weeks; assay type: organism-based; conditions: in vivo, po, 672 h
Procedure, shortened: (§3)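 At the end of the 4 wk in-feed dosing (about 2.6 mg/day/mouse in HFD), liver, kidney and lung weights were compared across the lean LFD, HFD control and treated groups.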

[10] = biological target: T3, Tyrosine-protein phosphatase 1 (Saccharomyces cerevisiae S288c, UniProt P25044); experiment: Inhibition of yeast PTP1 expressed in Escherichia coli assessed as p-nitrophenol release from pNPP substrate preincubated for 10 mins; procedure, shortened: as §1
T3 sequence (P25044 whole entry): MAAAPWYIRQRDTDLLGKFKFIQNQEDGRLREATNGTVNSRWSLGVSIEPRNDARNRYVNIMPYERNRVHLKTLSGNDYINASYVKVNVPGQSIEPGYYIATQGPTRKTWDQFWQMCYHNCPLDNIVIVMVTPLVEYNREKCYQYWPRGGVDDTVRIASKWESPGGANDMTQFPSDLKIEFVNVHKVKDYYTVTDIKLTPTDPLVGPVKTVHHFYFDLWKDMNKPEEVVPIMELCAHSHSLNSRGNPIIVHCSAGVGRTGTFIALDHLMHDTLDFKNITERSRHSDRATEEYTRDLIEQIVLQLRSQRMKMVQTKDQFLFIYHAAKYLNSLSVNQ

Mus musculus [11] = experiment: Antiobesity activity in high fat diet-fed diabetic C57BL/6J Jms Slc mouse model assessed as decrease in retroperitoneal fat at 2.6 mg/day administered with food for 4 weeks; assay type: functional
Procedure, shortened: (§4)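 DIO male C57BL/6J Jms Slc mice were fed a 45%-fat HFD for 8 wk, then HFD with 0.1% w/w compound in feed (about 2.6 mg/day/mouse) for 4 wk. A 10%-fat LFD lean group ran throughout. Measures were weight gain, feed efficiency (weight gain/kcal ×100), and epididymal and retroperitoneal fat pad weights. n = 8/group; mean ± SEM; one-way ANOVA.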

Mus musculus [12] = experiment: Antiobesity activity in high fat diet-fed diabetic C57BL/6J Jms Slc mouse model assessed as weight gain/kcal at 2.6 mg/day administered with food for 4 weeks; assay type: functional; procedure, shortened: as §4
Mus musculus [13] = experiment: Antiobesity activity in high fat diet-fed diabetic C57BL/6J Jms Slc mouse model assessed as decrease in epididymal fat at 2.6 mg/day administered with food for 4 weeks; assay type: functional; procedure, shortened: as §4
Mus musculus [14] = experiment: Toxicity in high fat diet-fed diabetic C57BL/6J Jms Slc mouse model assessed as change in weight of lung at 2.6 mg/day administered with food for 4 weeks; assay type: organism-based; conditions: in vivo, po, 672 h; procedure, shortened: as §3
[15] = biological target: T4, Tyrosine-protein phosphatase non-receptor type 1 (Homo sapiens) (UniProt P18031); experiment: Mixed type inhibition of PTP1B expressed in Escherichia coli
T4 sequence (whole entry): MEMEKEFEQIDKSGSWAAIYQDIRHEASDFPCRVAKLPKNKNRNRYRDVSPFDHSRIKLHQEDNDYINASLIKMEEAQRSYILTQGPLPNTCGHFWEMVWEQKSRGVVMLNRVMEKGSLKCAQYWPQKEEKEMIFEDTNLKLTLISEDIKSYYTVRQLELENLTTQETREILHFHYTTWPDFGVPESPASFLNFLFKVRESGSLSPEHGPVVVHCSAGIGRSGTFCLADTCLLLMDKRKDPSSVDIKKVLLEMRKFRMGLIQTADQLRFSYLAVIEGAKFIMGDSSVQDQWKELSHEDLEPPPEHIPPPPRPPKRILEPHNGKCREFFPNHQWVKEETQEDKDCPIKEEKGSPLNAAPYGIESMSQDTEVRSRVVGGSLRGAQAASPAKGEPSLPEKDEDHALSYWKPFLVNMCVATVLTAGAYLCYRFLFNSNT

Mus musculus [16] = experiment: Toxicity in high fat diet-fed diabetic C57BL/6J Jms Slc mouse model assessed as change in weight of kidney at 2.6 mg/day administered with food for 4 weeks; assay type: organism-based; conditions: in vivo, po, 672 h; procedure, shortened: as §3

Chain of Tyrosine-protein phosphatase non-receptor type 6 (P29350 whole entry, the tested form may be a part): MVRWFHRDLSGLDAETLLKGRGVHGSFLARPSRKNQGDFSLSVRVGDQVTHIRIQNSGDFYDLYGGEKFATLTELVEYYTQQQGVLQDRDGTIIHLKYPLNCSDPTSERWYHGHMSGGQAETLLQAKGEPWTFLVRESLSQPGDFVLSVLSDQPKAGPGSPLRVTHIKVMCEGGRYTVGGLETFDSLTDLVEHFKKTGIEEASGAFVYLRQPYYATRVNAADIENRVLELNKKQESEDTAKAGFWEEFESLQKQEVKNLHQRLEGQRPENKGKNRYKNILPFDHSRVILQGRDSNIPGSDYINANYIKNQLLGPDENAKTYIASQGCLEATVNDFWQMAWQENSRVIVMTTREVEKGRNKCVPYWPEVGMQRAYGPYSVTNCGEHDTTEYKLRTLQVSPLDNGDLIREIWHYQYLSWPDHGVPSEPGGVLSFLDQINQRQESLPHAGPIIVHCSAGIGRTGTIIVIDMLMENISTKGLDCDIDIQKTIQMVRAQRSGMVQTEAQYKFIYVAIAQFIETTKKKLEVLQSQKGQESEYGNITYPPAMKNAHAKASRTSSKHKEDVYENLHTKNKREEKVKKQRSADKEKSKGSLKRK

IC50 [1]: 3 µM
Ratio IC50 [3]: > 10
Activity [4]: 1.5 µM
Ratio IC50 [5]: > 10
EC50 [7]: 0.34 µM
IC50 [10]: 12 µM
inhibition [15]: Active
Compound: Cc1ccc(S(=O)(=O)Oc2cc(OCc3ccc(C(F)(F)F)cc3)c(/C=C3\SC(=O)NC3=O)cc2Br)cc1
Activity (Mus musculus [2]): 0.2 mM
Activity (Mus musculus [6]): 124 mg/dL
Activity (Mus musculus [8]): 76 mg/dL
Activity (Mus musculus [9]): Non-toxic
Activity (Mus musculus [11]): 0.43 g
feed efficiency (Mus musculus [12]): 0.57 g/100 kcal
Activity (Mus musculus [13]): 1.29 g
Activity (Mus musculus [14]): Non-toxic
Activity (Mus musculus [16]): Non-toxic
